ChEMBL document CHEMBL4765376, “Discovery of an Orally Available Diazabicyclooctane Inhibitor (ETX0282) of Class A, C, and D Serine β-Lactamases” (J Med Chem, 2020)
Converted amounts (≈) assume the structure as drawn. The source made the active and inactive calls. The calls are words filed in the database; no cut-off is given here.

How the values were obtained:
[1] = tested on: Escherichia coli; assay: Synergistic antibacterial activity against Escherichia coli ARC 6077 drug resistant clinical isolates assessed as MIC for cefpodoxime antibacterial activity by CLSI based broth dilution method (Rvb > 64 ug/ml); format: functional
[2] = Drug metabolism assessed as diamine metabolite formation
[3] = Volume of distribution at steady state in Sprague-Dawley rat at 10 mg/kg, iv by LC/MS/MS analysis; format: ADME, organism-based; details: in vivo, read-out: Vdss
Method in brief: (§1)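 Jugular vein-cannulated male Sprague Dawley rats, 180–200 g, n = 3, given 10 mg/kg iv in 0.9% saline. Formulation pH checked at 4–7. […] Half-life taken from linear regression of the semilog concentration–time plot.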

[4] = tested on: Klebsiella oxytoca; assay: Synergistic antibacterial activity against Klebsiella oxytoca ARC 5389 carbapenem resistant clinical isolates assessed as MIC for cefpodoxime antibacterial activity by CLSI based broth dilution method (Rvb > 64 ug/ml); format: functional
[5] = tested on: Klebsiella pneumoniae; assay: Synergistic antibacterial activity against Klebsiella pneumoniae ARC 6098 drug resistant clinical isolates assessed as MIC for cefpodoxime antibacterial activity by CLSI based broth dilution method (Rvb > 64 ug/ml); format: functional
[6] = tested on: Klebsiella pneumoniae; assay: Antibacterial activity against Klebsiella pneumoniae ARC 6088 carbapenem-resistant clinical isolates assessed as reduction in bacterial growth by CLSI based broth dilution method; format: functional
Method in brief: (§2)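 Broth microdilution per CLSI in cation-adjusted Mueller–Hinton broth against drug-resistant clinical isolates; MIC read as the lowest concentration preventing bacterial growth.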

[7] = Half-life in Sprague-Dawley rat at 10 mg/kg, iv by LC/MS/MS analysis; format: ADME, organism-based; details: in vivo; method in brief: as §1
[8] = Inhibition of bacterial TEM-1 assessed as equilibrium constant using nitrocefin as chromogenic substrate by absorbance plate reader analysis
[9] = tested on: Klebsiella pneumoniae; assay: Antibacterial activity against Klebsiella pneumoniae ARC 6098 drug resistant clinical isolates assessed as reduction in bacterial growth by CLSI based broth dilution method; format: functional; method in brief: as §2
[10] = tested on: Escherichia coli; assay: Antibacterial activity against Escherichia coli ARC 6064 drug resistant clinical isolates assessed as reduction in bacterial growth by CLSI based broth dilution method; format: functional; method in brief: as §2
[11] = tested on: Klebsiella oxytoca; assay: Antibacterial activity against Klebsiella oxytoca ARC 5389 carbapenem resistant clinical isolates assessed as reduction in bacterial growth by CLSI based broth dilution method; format: functional; method in brief: as §2
[12] = tested on: Citrobacter freundii; assay: Synergistic antibacterial activity against Citrobacter freundii ARC 3518 carbapenem resistant clinical isolates assessed as MIC for cefpodoxime antibacterial activity by CLSI based broth dilution method (Rvb > 64 ug/ml); format: functional
[13] = tested on: Citrobacter freundii; assay: Antibacterial activity against Citrobacter freundii ARC 3518 carbapenem resistant clinical isolates assessed as reduction in bacterial growth by CLSI based broth dilution method; format: functional; method in brief: as §2
[14] = Protein binding in Sprague-Dawley rat plasma assessed as fraction unbound at 5 to 100 uM; format: ADME, cell-free; details: dose 5-100 µM
Method in brief: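 Rat plasma protein binding reported as mean percent unbound across 5–100 μM.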

[15] = tested on: Klebsiella pneumoniae; assay: Antibacterial activity against Klebsiella pneumoniae ARC 6107 carbapenem resistant clinical isolates assessed as reduction in bacterial growth by CLSI based broth dilution method; format: functional; method in brief: as §2
[16] = tested on: Klebsiella pneumoniae; assay: Synergistic antibacterial activity against Klebsiella pneumoniae ARC 6082 drug resistant clinical isolates assessed as MIC for cefpodoxime antibacterial activity by CLSI based broth dilution method (Rvb > 64 ug/ml); format: functional
[17] = tested on: Klebsiella pneumoniae; assay: Synergistic antibacterial activity against Klebsiella pneumoniae ARC 6107 carbapenem resistant clinical isolates assessed as MIC for cefpodoxime antibacterial activity by CLSI based broth dilution method (Rvb > 64 ug/ml); format: functional
[18] = Renal clearance in Sprague-Dawley rat at 10 mg/kg, iv by LC/MS/MS analysis; format: ADME, organism-based; details: in vivo; method in brief: as §1
[19] = tested on: Escherichia coli; assay: Antibacterial activity against Escherichia coli ARC 6059 drug resistant clinical isolates assessed as reduction in bacterial growth by CLSI based broth dilution method; format: functional; method in brief: as §2
[20] = tested on: Escherichia coli; assay: Antibacterial activity against Escherichia coli ARC 2687 drug resistant clinical isolates assessed as reduction in bacterial growth by CLSI based broth dilution method; format: functional; method in brief: as §2
[21] = Cmax in Sprague-Dawley rat at 10 mg/kg, iv by LC/MS/MS analysis; format: ADME, organism-based; parameters: route intravenous, dose 10 mg/kg; details: in vivo; method in brief: as §1
[22] = Clearance in Sprague-Dawley rat at 10 mg/kg, iv by LC/MS/MS analysis; format: ADME, organism-based; details: in vivo; method in brief: as §1
[23] = tested on: Escherichia coli; assay: Synergistic antibacterial activity against Escherichia coli ARC 6059 drug resistant clinical isolates assessed as MIC for cefpodoxime antibacterial activity by CLSI based broth dilution method (Rvb > 64 ug/ml); format: functional
[24] = tested on: Escherichia coli; assay: Synergistic antibacterial activity against Escherichia coli ARC 6064 drug resistant clinical isolates assessed as MIC for cefpodoxime antibacterial activity by CLSI based broth dilution method (Rvb > 64 ug/ml); format: functional
[25] = tested on: Klebsiella pneumoniae; assay: Synergistic antibacterial activity against Klebsiella pneumoniae ARC 6088 carbapenem resistant clinical isolates assessed as MIC for cefpodoxime antibacterial activity by CLSI based broth dilution method (Rvb > 64 ug/ml); format: functional
[26] = AUC in Sprague-Dawley rat at 10 mg/kg, iv by LC/MS/MS analysis; format: ADME, organism-based; parameters: dose 10 mg/kg; details: in vivo; method in brief: as §1
[27] = tested on: Escherichia coli; assay: Antibacterial activity against Escherichia coli ARC 6077 drug resistant clinical isolates assessed as reduction in bacterial growth by CLSI based broth dilution method; format: functional; method in brief: as §2
[28] = tested on: Enterobacter cloacae; assay: Antibacterial activity against Enterobacter cloacae ARC 6055 drug resistant clinical isolates assessed as reduction in bacterial growth by CLSI based broth dilution method; format: functional; method in brief: as §2
[29] = tested on: Klebsiella pneumoniae; assay: Antibacterial activity against Klebsiella pneumoniae ARC 6082 drug resistant clinical isolates assessed as reduction in bacterial growth by CLSI based broth dilution method; format: functional; method in brief: as §2
[30] = tested on: Escherichia coli; assay: Antibacterial activity against Escherichia coli ARC 6078 drug resistant clinical isolates assessed as reduction in bacterial growth by CLSI based broth dilution method; format: functional; method in brief: as §2
[31] = tested on: Enterobacter cloacae; assay: Synergistic antibacterial activity against Enterobacter cloacae ARC 6049 drug resistant clinical isolates assessed as MIC for cefpodoxime antibacterial activity by CLSI based broth dilution method (Rvb > 64 ug/ml); format: functional
[32] = tested on: Escherichia coli; assay: Synergistic antibacterial activity against Escherichia coli ARC 6078 drug resistant clinical isolates assessed as MIC for cefpodoxime antibacterial activity by CLSI based broth dilution method (Rvb > 64 ug/ml); format: functional
[33] = tested on: Enterobacter cloacae; assay: Synergistic antibacterial activity against Enterobacter cloacae ARC 6055 drug resistant clinical isolates assessed as MIC for cefpodoxime antibacterial activity by CLSI based broth dilution method (Rvb > 64 ug/ml); format: functional
[34] = tested on: Enterobacter cloacae; assay: Antibacterial activity against Enterobacter cloacae ARC 6049 drug resistant clinical isolates assessed as reduction in bacterial growth by CLSI based broth dilution method; format: functional; method in brief: as §2
[35] = Drug excretion in Sprague-Dawley rat urine assessed as unchanged drug at 10 mg/kg, iv by LC/MS/MS analysis; format: ADME, organism-based; details: read-out: Drug excretion
Method in brief: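 Male Sprague Dawley rats, 10 mg/kg iv in 0.9% saline, n = 3. Urine assayed for unchanged parent drug, reported as percent of the administered iv dose.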

[36] = tested on: Escherichia coli; assay: In vivo antibacterial activity against multidrug-resistant Escherichia coli ARC 2687 infected in CD-1 mouse model of neutropenic thigh infection assessed as colony forming unit at 600 mg/kg, sc administered at 6 hrs interval relative to pretreatment; format: functional
Method in brief: (§3)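 Female CD-1 mice (20–22 g, 3/arm) made neutropenic with ip cyclophosphamide, 150 mg/kg on day −4 and 100 mg/kg on day −1. Each thigh received an im inoculum of 5.5 × 10^6–1.6 × 10^7 CFU from saline suspension (OD625 0.1, diluted). Dosing began 2 h post-infection, q6h. Oral agents were given in 0.5% HPMC/0.1% Tween 80; meropenem was given sc in water. Thighs were taken at 24 h, homogenized and plated on TSA (35 °C overnight) for CFU counts.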

[37] = Half-life in Sprague-Dawley rat at 11.6 mg/kg, po by LC/MS/MS analysis; format: ADME, organism-based; details: in vivo
[38] = Cmax in Sprague-Dawley rat at 11.6 mg/kg, po by LC/MS/MS analysis; format: ADME, organism-based; parameters: route oral, dose 11.6 mg/kg; details: in vivo
[39] = Toxicity in rat assessed as adverse effect at 400 to 500 mg/kg, po measured for 14 days; format: organism-based; details: in vivo, 336 h, dose 400-500 mg/kg, time 14 day
Method in brief: (§4)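 Fourteen-day GLP toxicology study with daily oral administration; NOAEL determined.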

[40] = tested on: Escherichia coli; assay: Synergistic antibacterial activity against multidrug-resistant Escherichia coli ARC 2687 infected in CD-1 mouse model of neutropenic thigh infection assessed as reduction in colony forming unit in presence of cefpodoxime at 50 to 100 mg/kg, po administered every 6 hrs interval; format: functional; details: dose 50-100 mg/kg; method in brief: as §3
[41] = AUC in Sprague-Dawley rat at 11.6 mg/kg, po by LC/MS/MS analysis; format: ADME, organism-based; parameters: dose 11.6 mg/kg; details: in vivo
[42] = Oral bioavailability in Sprague-Dawley rat at 11.6 mg/kg by LC/MS/MS analysis; format: ADME, organism-based; details: in vivo
Method in brief: (§5)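 Jugular vein-cannulated male Sprague Dawley rats (180–200 g, n = 3/route). Intravenous arm: active acid at 10 mg/kg in 0.9% saline, plasma sampled 0.08–8 h. Oral arm: prodrug at a dose equivalent to 10 mg/kg acid in 25:75 PEG 400/WFI, plasma sampled 0.25–24 h. Levels by LC/MS/MS; F = (AUCpo/AUCiv) × 100.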

[43] = Toxicity in dog assessed as adverse effect at 400 to 500 mg/kg, po measured for 14 days; format: organism-based, Canis lupus familiaris; details: in vivo, 336 h, dose 400-500 mg/kg, time 14 day; method in brief: as §4
[44] = Oral bioavailability in Sprague-Dawley rat at 10 mg/kg by LC/MS/MS analysis; format: ADME, organism-based; details: in vivo; method in brief: as §5
[45] = tested on: Escherichia coli; assay: Synergistic antibacterial activity against multidrug-resistant Escherichia coli ARC 2687 infected in CD-1 mouse model of neutropenic thigh infection assessed as reduction in colony forming unit in presence of cefpodoxime at 10 to 100 mg/kg, po administered every 6 hrs interval; format: functional, organism-based; details: dose 10-100 mg/kg; method in brief: as §3

Structure (SMILES): CC1=C[C@H](C(N)=O)N2C[C@@H]1N(O[C@H](F)C(=O)O)C2=O
- MIC [1]: 0.125 µg/mL
- Drug metabolism [2]: Metabolite detected
- Vd [3]: 0.7 L/kg
- MIC [4]: 0.5 µg/mL
- MIC [5]: 0.125 µg/mL
- MIC [6]: 16 µg/mL (≈ 58.6 µM)
- half-life [7]: 24 min
- Ki [8]: 0.34 nM
- MIC [9]: 16 µg/mL (≈ 58.6 µM)
- MIC [10]: 8 µg/mL (≈ 29.3 µM)
- MIC [11]: 16 µg/mL (≈ 58.6 µM)
- MIC [12]: 0.13 µg/mL
- MIC [13]: 0.25 µg/mL (≈ 0.915 µM)
- fraction unbound [14]: 91%
- MIC [15]: 4 µg/mL (≈ 14.6 µM)
- MIC [16]: 0.125 µg/mL
- MIC [17]: 0.25 µg/mL
- CL renal [18]: 13.4 mL/min/kg
- MIC [19]: 16 µg/mL (≈ 58.6 µM)
- MIC [20]: 0.5 µg/mL (≈ 1.83 µM)
- Cmax [21]: 17500 ng/mL
- clearance [22]: 23.1 mL/min/kg
- MIC [23]: 0.125 µg/mL
- MIC [24]: 0.5 µg/mL
- MIC [25]: 0.125 µg/mL
- AUC [26]: 7190 ng·h/mL
- MIC [27]: 4 µg/mL (≈ 14.6 µM)
- MIC [28]: 1 µg/mL (≈ 3.66 µM)
- MIC [29]: 64 µg/mL (≈ 234 µM)
- MIC [30]: 0.25 µg/mL (≈ 0.915 µM)
- MIC [31]: 0.125 µg/mL
- MIC [32]: 0.25 µg/mL
- MIC [33]: 0.125 µg/mL
- MIC [34]: 1 µg/mL (≈ 3.66 µM)
- dose excreted [35]: 60%

Structure (SMILES): C[C@@H](O)[C@H]1C(=O)N2C(C(=O)O)=C(S[C@@H]3CN[C@H](C(=O)N(C)C)C3)[C@H](C)[C@H]12 [MEROPENEM]
- Activity [36]: -1.46 log10CFU/g

Structure (SMILES): CC1=C[C@@H](C(N)=O)N2C[C@@H]1N(O[C@H](F)C(=O)OC(C)C)C2=O
- Drug metabolism [2]: Metabolite detected
- half-life [37]: 66 min
- Cmax [38]: 5800 ng/mL
- Activity [39]: Non-Toxic
- Activity [40]: 1.11 log10CFU/g
- AUC [41]: 7040 ng·h/mL
- bioavailability [42]: 98%
- Activity [43]: Non-Toxic
- bioavailability [44]: 98%
- Activity [45]: Active
